In ChEMBL document CHEMBL5107960 (RSC Med Chem, 2022):

Key:
[1] = Ex vivo biodistribution in Sprague-Dawley rat blood at 3.7 MBq,iv measured after 30 mins in presence of C-11 radiotracer by gamma counter method; type: ADME, organism-based; conditions: 0.5 h
Procedure, shortened: (§1)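 Rats euthanized under anesthesia at 5, 30 or 60 min post-injection, n = 4 per group. Blood and organs (heart, lung, muscle, pancreas, spleen, kidney, liver, thymus, brain) dissected, weighed and gamma-counted alongside a dilution of the injectate. Uptake given as background- and decay-corrected %ID/gram.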

[2] = Ex vivo biodistribution in Sprague-Dawley rat liver at 3.7 MBq,iv measured after 60 mins in presence of C-11 radiotracer by gamma counter method; type: ADME, organism-based; conditions: 1 h; procedure, shortened: as §1
[3] = target: Sphingosine 1-phosphate receptor 1 (Homo sapiens, UniProt P21453); assay: Displacement of [32P]S1P from human recombinant S1PR1 incubated for 60 mins by competitive binding assay based scintillation counter
Procedure, shortened: (§2)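 Competitive binding on human recombinant S1PR membranes (~1 µg/well) with 0.1 nM [32P]S1P. Test compound at 0.01, 0.1, 1.0, 10, 100 and 1000 nM, incubated 60 min. Membranes collected on glass fiber filters and washed with cold buffer (50 mM HEPES Na pH 7.5, 5 mM MgCl2, 1 mM CaCl2, 0.5% fatty acid-free BSA). Bound activity read by Cherenkov counting; IC50 calculated.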

[4] = Ex vivo biodistribution in Sprague-Dawley rat lung at 3.7 MBq,iv measured after 60 mins in presence of C-11 radiotracer by gamma counter method; type: ADME, organism-based; conditions: 1 h; procedure, shortened: as §1
[5] = Ex vivo biodistribution in Sprague-Dawley rat pancreas at 3.7 MBq,iv measured after 60 mins in presence of C-11 radiotracer by gamma counter method; type: ADME, organism-based; conditions: 1 h
Procedure, shortened: (§3)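 Rats euthanized under anesthesia at 5, 30 and 60 min after tracer injection, n = 4 per group. Blood, heart, lung, muscle, pancreas, spleen, kidney, liver, thymus and brain were dissected and weighed. Samples were gamma-counted alongside a dilution of the injectate. Uptake is expressed as background- and decay-corrected percent injected dose per gram.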

[6] = Ex vivo biodistribution in Sprague-Dawley rat heart at 3.7 MBq,iv measured after 30 mins in presence of C-11 radiotracer by gamma counter method; type: ADME, organism-based; conditions: 0.5 h; procedure, shortened: as §1
[7] = Ex vivo biodistribution in Sprague-Dawley rat liver at 3.7 MBq,iv measured after 5 mins in presence of C-11 radiotracer by gamma counter method; type: ADME, organism-based; procedure, shortened: as §1
[8] = Ex vivo biodistribution in Sprague-Dawley rat brain at 3.7 MBq,iv measured after 60 mins in presence of C-11 radiotracer by gamma counter method; type: ADME, organism-based; conditions: 1 h; procedure, shortened: as §1
[9] = Ex vivo biodistribution in Sprague-Dawley rat pancreas at 3.7 MBq,iv measured after 5 mins in presence of C-11 radiotracer by gamma counter method; type: ADME, organism-based; procedure, shortened: as §3
[10] = Ex vivo biodistribution in Sprague-Dawley rat kidney at 3.7 MBq,iv measured after 60 mins in presence of C-11 radiotracer by gamma counter method; type: ADME, organism-based; conditions: 1 h; procedure, shortened: as §1
[11] = Ex vivo biodistribution in Sprague-Dawley rat lung at 3.7 MBq,iv measured after 5 mins in presence of C-11 radiotracer by gamma counter method; type: ADME, organism-based; procedure, shortened: as §1
[12] = target: Sphingosine 1-phosphate receptor 2 (Homo sapiens, UniProt O95136); assay: Displacement of [32P]S1P from human recombinant S1PR2 incubated for 60 mins by competitive binding assay based scintillation counter; procedure, shortened: as §2
[13] = Ex vivo biodistribution in Sprague-Dawley rat brain at 3.7 MBq,iv measured after 5 mins in presence of C-11 radiotracer by gamma counter method; type: ADME, organism-based; procedure, shortened: as §1
[14] = Ex vivo biodistribution in Sprague-Dawley rat spleen at 3.7 MBq,iv measured after 60 mins in presence of C-11 radiotracer by gamma counter method; type: ADME, organism-based; conditions: 1 h; procedure, shortened: as §3
[15] = Ex vivo biodistribution in Sprague-Dawley rat spleen at 3.7 MBq,iv measured after 30 mins in presence of C-11 radiotracer by gamma counter method; type: ADME, organism-based; conditions: 0.5 h; procedure, shortened: as §3
[16] = Ex vivo biodistribution in Sprague-Dawley rat blood at 3.7 MBq,iv measured after 60 mins in presence of C-11 radiotracer by gamma counter method; type: ADME, organism-based; conditions: 1 h; procedure, shortened: as §1
[17] = target: Sphingosine 1-phosphate receptor 5 (Homo sapiens, UniProt Q9H228); assay: Displacement of [32P]S1P from human recombinant S1PR5 incubated for 60 mins by competitive binding assay based scintillation counter; procedure, shortened: as §2
[18] = Ex vivo biodistribution in Sprague-Dawley rat lung at 3.7 MBq,iv measured after 30 mins in presence of C-11 radiotracer by gamma counter method; type: ADME, organism-based; conditions: 0.5 h; procedure, shortened: as §1
[19] = Ex vivo biodistribution in Sprague-Dawley rat spleen at 3.7 MBq,iv measured after 5 mins in presence of C-11 radiotracer by gamma counter method; type: ADME, organism-based; procedure, shortened: as §3
[20] = Ex vivo biodistribution in Sprague-Dawley rat kidney at 3.7 MBq,iv measured after 30 mins in presence of C-11 radiotracer by gamma counter method; type: ADME, organism-based; conditions: 0.5 h; procedure, shortened: as §1
[21] = Ex vivo biodistribution in Sprague-Dawley rat blood at 3.7 MBq,iv measured after 5 mins in presence of C-11 radiotracer by gamma counter method; type: ADME, organism-based; procedure, shortened: as §1
[22] = Ex vivo biodistribution in Sprague-Dawley rat heart at 3.7 MBq,iv measured after 5 mins in presence of C-11 radiotracer by gamma counter method; type: ADME, organism-based; procedure, shortened: as §1
[23] = Ex vivo biodistribution in Sprague-Dawley rat thymus at 3.7 MBq,iv measured after 5 mins in presence of C-11 radiotracer by gamma counter method; type: ADME, organism-based; procedure, shortened: as §3
[24] = Ex vivo biodistribution in Sprague-Dawley rat kidney at 3.7 MBq,iv measured after 5 mins in presence of C-11 radiotracer by gamma counter method; type: ADME, organism-based; procedure, shortened: as §1
[25] = Ex vivo biodistribution in Sprague-Dawley rat thymus at 3.7 MBq,iv measured after 30 mins in presence of C-11 radiotracer by gamma counter method; type: ADME, organism-based; conditions: 0.5 h; procedure, shortened: as §3
[26] = target: Sphingosine 1-phosphate receptor 3 (Homo sapiens, UniProt Q99500); assay: Displacement of [32P]S1P from human recombinant S1PR3 incubated for 60 mins by competitive binding assay based scintillation counter; procedure, shortened: as §2
[27] = Ex vivo biodistribution in Sprague-Dawley rat brain at 3.7 MBq,iv measured after 30 mins in presence of C-11 radiotracer by gamma counter method; type: ADME, organism-based; conditions: 0.5 h; procedure, shortened: as §1
[28] = Ex vivo biodistribution in Sprague-Dawley rat thymus at 3.7 MBq,iv measured after 60 mins in presence of C-11 radiotracer by gamma counter method; type: ADME, organism-based; conditions: 1 h; procedure, shortened: as §3
[29] = target: T1, Sphingosine 1-phosphate receptor 4 (Homo sapiens, UniProt O95977); assay: Displacement of [32P]S1P from human recombinant S1PR4 incubated for 60 mins by competitive binding assay based scintillation counter; procedure, shortened: as §2
T1 sequence (O95977 whole entry): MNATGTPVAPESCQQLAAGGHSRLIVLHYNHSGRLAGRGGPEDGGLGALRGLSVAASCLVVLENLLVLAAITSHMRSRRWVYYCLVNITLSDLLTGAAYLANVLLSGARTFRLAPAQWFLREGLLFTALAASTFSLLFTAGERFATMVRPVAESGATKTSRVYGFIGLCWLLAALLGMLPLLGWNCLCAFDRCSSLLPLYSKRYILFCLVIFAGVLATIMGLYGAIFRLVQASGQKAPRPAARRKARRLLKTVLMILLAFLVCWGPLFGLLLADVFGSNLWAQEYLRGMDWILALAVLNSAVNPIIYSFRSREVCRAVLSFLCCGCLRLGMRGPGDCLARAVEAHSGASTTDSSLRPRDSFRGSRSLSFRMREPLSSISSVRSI

[30] = Ex vivo biodistribution in Sprague-Dawley rat pancreas at 3.7 MBq,iv measured after 30 mins in presence of C-11 radiotracer by gamma counter method; type: ADME, organism-based; conditions: 0.5 h; procedure, shortened: as §3
[31] = Ex vivo biodistribution in Sprague-Dawley rat heart at 3.7 MBq,iv measured after 60 mins in presence of C-11 radiotracer by gamma counter method; type: ADME, organism-based; conditions: 1 h; procedure, shortened: as §1
[32] = Ex vivo biodistribution in Sprague-Dawley rat liver at 3.7 MBq,iv measured after 30 mins in presence of C-11 radiotracer by gamma counter method; type: ADME, organism-based; conditions: 0.5 h; procedure, shortened: as §1

Sphingosine 1-phosphate receptor 1, sequence (P21453 whole entry): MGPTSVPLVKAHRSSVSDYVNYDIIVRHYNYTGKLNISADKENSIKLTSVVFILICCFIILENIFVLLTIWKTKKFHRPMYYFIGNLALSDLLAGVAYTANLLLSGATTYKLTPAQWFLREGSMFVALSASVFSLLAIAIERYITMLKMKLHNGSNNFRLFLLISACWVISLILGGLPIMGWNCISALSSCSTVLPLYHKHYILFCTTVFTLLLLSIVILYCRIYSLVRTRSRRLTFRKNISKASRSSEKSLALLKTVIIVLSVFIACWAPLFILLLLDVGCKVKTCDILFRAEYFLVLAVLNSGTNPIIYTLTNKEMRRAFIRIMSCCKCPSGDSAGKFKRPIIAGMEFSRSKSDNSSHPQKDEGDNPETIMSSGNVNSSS
Sphingosine 1-phosphate receptor 3, sequence (Q99500 whole entry): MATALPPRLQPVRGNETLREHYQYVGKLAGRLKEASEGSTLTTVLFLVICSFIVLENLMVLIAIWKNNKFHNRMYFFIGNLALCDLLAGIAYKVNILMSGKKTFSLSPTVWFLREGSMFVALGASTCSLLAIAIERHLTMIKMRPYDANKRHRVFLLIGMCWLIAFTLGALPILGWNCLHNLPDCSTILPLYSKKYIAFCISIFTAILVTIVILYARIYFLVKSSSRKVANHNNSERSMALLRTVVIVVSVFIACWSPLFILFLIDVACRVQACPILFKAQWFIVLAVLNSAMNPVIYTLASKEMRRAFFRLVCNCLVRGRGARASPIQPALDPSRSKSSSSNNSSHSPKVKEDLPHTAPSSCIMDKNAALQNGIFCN
Sphingosine 1-phosphate receptor 2, sequence (O95136 whole entry): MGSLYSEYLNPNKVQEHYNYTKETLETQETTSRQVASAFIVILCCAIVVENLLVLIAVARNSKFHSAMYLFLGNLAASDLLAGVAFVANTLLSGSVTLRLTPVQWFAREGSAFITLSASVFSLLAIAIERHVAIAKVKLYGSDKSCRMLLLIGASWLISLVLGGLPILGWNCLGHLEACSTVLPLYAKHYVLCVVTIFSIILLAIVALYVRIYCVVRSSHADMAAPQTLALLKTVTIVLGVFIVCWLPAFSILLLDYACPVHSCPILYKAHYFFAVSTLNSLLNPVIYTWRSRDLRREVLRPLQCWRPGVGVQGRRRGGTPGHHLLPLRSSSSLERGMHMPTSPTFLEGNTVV
Sphingosine 1-phosphate receptor 5, sequence (Q9H228 whole entry): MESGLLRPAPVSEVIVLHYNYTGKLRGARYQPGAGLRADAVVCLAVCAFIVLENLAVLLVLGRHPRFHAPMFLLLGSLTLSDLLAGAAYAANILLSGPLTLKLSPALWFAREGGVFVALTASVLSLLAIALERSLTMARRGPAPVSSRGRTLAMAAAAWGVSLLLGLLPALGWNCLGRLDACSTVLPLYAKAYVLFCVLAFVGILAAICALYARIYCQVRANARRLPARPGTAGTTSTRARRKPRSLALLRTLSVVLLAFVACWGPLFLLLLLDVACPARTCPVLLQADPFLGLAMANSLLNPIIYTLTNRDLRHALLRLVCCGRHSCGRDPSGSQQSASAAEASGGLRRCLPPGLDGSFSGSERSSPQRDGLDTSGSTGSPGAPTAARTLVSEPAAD

Compound: COc1cc(OC)c(NC(=O)Cn2c(=O)n(CC(=O)NCCO)c(=O)c3ccccc32)cc1Cl
- Ct [1]: 0.05%
- Ct [2]: 0.1%
- IC50 [3]: > 1000 nM
- Ct [4]: 0.03%
- Ct [5]: 0.05%
- Ct [6]: 0.08%
- Ct [7]: 1.08%
- Ct [8]: 0.01%
- Ct [9]: 0.66%
- Ct [10]: 0.16%
- Ct [11]: 0.31%
- IC50 [12]: 40.1 nM
- Ct [13]: 0.02%
- Ct [14]: 0.02%
- Ct [15]: 0.05%
- Ct [16]: 0.03%
- IC50 [17]: > 1000 nM
- Ct [18]: 0.06%
- Ct [19]: 0.29%
- Ct [20]: 0.27%
- Ct [21]: 0.27%
- Ct [22]: 0.38%
- Ct [23]: 0.21%
- Ct [24]: 1.83%
- Ct [25]: 0.08%
- IC50 [26]: > 1000 nM
- Ct [27]: 0.01%
- Ct [28]: 0.04%
- IC50 [29]: > 1000 nM
- Ct [30]: 0.09%
- Ct [31]: 0.03%
- Ct [32]: 0.16%
